Reference: ChEMBL document CHEMBL3525900, “Pharmacokinetics, distribution, and metabolism of [14C]sunitinib in rats, monkeys, and humans” (Drug Metab Dispos, 2012)

What was measured:
[1] = Drug concentration in female Lister Hooded pigmented rat salivary gland assessed as radioactivity per gram of tissue at 20 mg/kg administered as single dose via gastric gavage measured after 24 hrs by autoradiographic analysis; type: ADME, organism-based; parameters: dose 20 mg/kg, dosed compound name [14C]Sunitinib; settings: in vivo, po
Method in brief: (§1)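 Lister Hooded (pigmented) rats, ca 7-8 weeks old, acclimated 7 days, given [14C]sunitinib L-malate by gastric gavage at 20 mg/kg (15 mg freebase/kg, 100 µCi/kg). One male and one female killed by CO2 at 24, 72, 168 and 336 h. Carcasses frozen in solid CO2/hexane and embedded in frozen cellulose. 30 µm sagittal cryosections were freeze-dried. Tissue radioactivity measured by quantitative whole-body autoradiography against calibration standards, with background subtracted.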

Zone of skin [2] = assay: Drug concentration in male Lister Hooded pigmented rat abdomen skin assessed as radioactivity per gram of tissue at 20 mg/kg administered as single dose via gastric gavage measured after 336 hrs by autoradiographic analysis; type: ADME, organism-based; parameters: dose 20 mg/kg, dosed compound name [14C]Sunitinib; settings: in vivo, po
[3] = Drug concentration in male Lister Hooded pigmented rat skeletal muscle assessed as radioactivity per gram of tissue at 20 mg/kg administered as single dose via gastric gavage measured after 24 hrs by autoradiographic analysis; type: ADME, organism-based; parameters: dose 20 mg/kg, dosed compound name [14C]Sunitinib; settings: in vivo, po
Blood = assay: Drug concentration in male albino rat blood assessed as radioactivity per gram of tissue at 20 mg/kg administered as single dose via gastric gavage measured after 6 hrs by autoradiographic analysis; type: ADME, organism-based; parameters: dose 20 mg/kg, dosed compound name [14C]Sunitinib; settings: in vivo, po
Homo sapiens = assay: Cmax as total radioactivity in human plasma at 50 mg, po administered as single dose measured up to 24 hrs by LC/MS/MS analysis; type: ADME, organism-based; parameters: dose 50 mg, dosed compound name [14C]Sunitinib, route oral; settings: in vivo
Method in brief: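 Open-label phase I study in 8 subjects given one 50 mg oral dose of [14C]sunitinib (100 µCi). Plasma total radioactivity was counted by scintillation on triplicate 0.25 mL aliquots. Sunitinib was quantified by LC-MS-MS. Noncompartmental analysis: Cmax read directly, terminal t½ = ln(2)/slope of the log-concentration regression, AUC by linear trapezoidal rule to the last detectable concentration.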

[4] = Drug concentration in male albino rat lymph node assessed as radioactivity per gram of tissue at 20 mg/kg administered as single dose via gastric gavage measured after 6 hrs by autoradiographic analysis; type: ADME, organism-based; parameters: dose 20 mg/kg, dosed compound name [14C]Sunitinib; settings: in vivo, po
[5] = Drug concentration in male albino rat preputial gland assessed as radioactivity per gram of tissue at 20 mg/kg administered as single dose via gastric gavage measured after 24 hrs by autoradiographic analysis; type: ADME, organism-based; parameters: dose 20 mg/kg, dosed compound name [14C]Sunitinib; settings: in vivo, po
Cynomolgus monkey [6] = assay: Cmax as total radioactivity in male cynomolgus monkey plasma at 6 mg/kg, po administered as single dose by LC/MS/MS analysis; type: ADME, organism-based, Macaca fascicularis; parameters: dose 6 mg/kg, dosed compound name [14C]Sunitinib, route oral; settings: in vivo
Method in brief: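 Cynomolgus monkeys of both sexes received one oral gavage of [14C]sunitinib L-malate at 6 mg/kg (37 µCi/kg). Femoral-vein blood was taken into heparin from 0.5 to 336 h. Plasma was kept cold and protected from light, then stored at -80 °C. Total radioactivity was by scintillation counting and sunitinib by methanol-extraction LC-MS-MS. Cmax was from raw data, t½ from the log-linear terminal slope, AUC(0-∞) by linear trapezoidal rule.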

Cynomolgus monkey [7] = assay: Drug recovery in cage residue of male cynomolgus monkey at 6 mg/kg, po administered as single dose during 0 to 336 hrs by liquid scintillation counting; type: ADME, organism-based, Macaca fascicularis; parameters: dose 6 mg/kg, dosed compound name [14C]Sunitinib, route oral; settings: in vivo
[8] = Drug concentration in male albino rat lymph node assessed as radioactivity per gram of tissue at 20 mg/kg administered as single dose via gastric gavage measured after 3 hrs by autoradiographic analysis; type: ADME, organism-based; parameters: dose 20 mg/kg, dosed compound name [14C]Sunitinib; settings: in vivo, po
[9] = Drug concentration in female albino rat thyroid gland assessed as radioactivity per gram of tissue at 20 mg/kg administered as single dose via gastric gavage measured after 72 hrs by autoradiographic analysis; type: ADME, organism-based; parameters: dose 20 mg/kg, dosed compound name [14C]Sunitinib; settings: in vivo, po
Large intestine = assay: Drug concentration in male albino rat large intestine assessed as radioactivity per gram of tissue at 20 mg/kg administered as single dose via gastric gavage measured after 3 hrs by autoradiographic analysis; type: ADME, organism-based; parameters: dose 20 mg/kg, dosed compound name [14C]Sunitinib; settings: in vivo, po
[10] = Drug concentration in female albino rat preputial gland assessed as radioactivity per gram of tissue at 20 mg/kg administered as single dose via gastric gavage measured after 72 hrs by autoradiographic analysis; type: ADME, organism-based; parameters: dose 20 mg/kg, dosed compound name [14C]Sunitinib; settings: in vivo, po
Method in brief: (§2)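 Sprague Dawley albino rats, ca 7-8 weeks old, dosed once by gastric gavage with [14C]sunitinib L-malate (15 mg freebase/kg, 100 µCi/kg). One male and one female killed by CO2 at 3, 6, 24, 72 and 168 h. Carcasses frozen in solid CO2/hexane, embedded and cut into 30 µm sagittal sections, then freeze-dried. Radioactivity quantified by whole-body autoradiography against standards by regression, background subtracted.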

Small intestine = assay: Drug concentration in male albino rat small intestine assessed as radioactivity per gram of tissue at 20 mg/kg administered as single dose via gastric gavage measured after 24 hrs by autoradiographic analysis; type: ADME, organism-based; parameters: dose 20 mg/kg, dosed compound name [14C]Sunitinib; settings: in vivo, po
Zone of skin [11] = assay: Drug concentration in female Lister Hooded pigmented rat abdomen skin assessed as radioactivity per gram of tissue at 20 mg/kg administered as single dose via gastric gavage measured after 24 hrs by autoradiographic analysis; type: ADME, organism-based; parameters: dose 20 mg/kg, dosed compound name [14C]Sunitinib; settings: in vivo, po
Method in brief: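 Pigmented Lister Hooded rats, 7-8 weeks old, received [14C]sunitinib L-malate by gavage at 20 mg/kg (15 mg freebase/kg, 100 µCi/kg). One rat per sex was killed by CO2 at each of 24, 72, 168 and 336 h. Carcasses were frozen in solid CO2/hexane and cut into 30 µm sagittal sections, then freeze-dried. Tissue radioactivity was quantified by whole-body autoradiography calibrated against standards by regression (LOQ 0.04–0.06 µg eq/g).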

Thymus = assay: Drug concentration in female albino rat thymus assessed as radioactivity per gram of tissue at 20 mg/kg administered as single dose via gastric gavage measured after 6 hrs by autoradiographic analysis; type: ADME, organism-based; parameters: dose 20 mg/kg, dosed compound name [14C]Sunitinib; settings: in vivo, po
Rattus norvegicus [12] = assay: Drug recovery in cage residue of male Sprague-Dawley rat at 15 mg/kg, po administered as single dose during 0 to 72 hrs by liquid scintillation counting; type: ADME, organism-based; parameters: dose 15 mg/kg, dosed compound name [14C]Sunitinib, route oral; settings: in vivo
Rattus norvegicus [13] = assay: Total drug recovery in female Sprague-Dawley rat at 5 mg/kg, iv administered as single dose during 0 to 72 hrs by liquid scintillation counting; type: ADME, organism-based; parameters: dose 5 mg/kg, dosed compound name [14C]Sunitinib, route intravenous; settings: in vivo
[14] = Drug concentration in female albino rat salivary gland assessed as radioactivity per gram of tissue at 20 mg/kg administered as single dose via gastric gavage measured after 6 hrs by autoradiographic analysis; type: ADME, organism-based; parameters: dose 20 mg/kg, dosed compound name [14C]Sunitinib; settings: in vivo, po
Spinal cord = assay: Drug concentration in female albino rat spinal cord assessed as radioactivity per gram of tissue at 20 mg/kg administered as single dose via gastric gavage measured after 24 hrs by autoradiographic analysis; type: ADME, organism-based; parameters: dose 20 mg/kg, dosed compound name [14C]Sunitinib; settings: in vivo, po
[15] = Drug recovery in urine of female cynomolgus monkey at 6 mg/kg, po administered as single dose during 0 to 336 hrs by liquid scintillation counting; type: ADME, organism-based, Macaca fascicularis; parameters: dose 6 mg/kg, dosed compound name [14C]Sunitinib, route oral; settings: in vivo
[16] = Drug concentration in male albino rat thyroid gland assessed as radioactivity per gram of tissue at 20 mg/kg administered as single dose via gastric gavage measured after 72 hrs by autoradiographic analysis; type: ADME, organism-based; parameters: dose 20 mg/kg, dosed compound name [14C]Sunitinib; settings: in vivo, po
[17] = Drug concentration in female Lister Hooded pigmented rat brown fat assessed as radioactivity per gram of tissue at 20 mg/kg administered as single dose via gastric gavage measured after 24 hrs by autoradiographic analysis; type: ADME, organism-based, Brown adipose tissue; parameters: dose 20 mg/kg, dosed compound name [14C]Sunitinib; settings: in vivo, po; method in brief: as §1
[18] = Drug recovery in urine of male cynomolgus monkey at 6 mg/kg, po administered as single dose during 0 to 336 hrs by liquid scintillation counting; type: ADME, organism-based, Macaca fascicularis; parameters: dose 6 mg/kg, dosed compound name [14C]Sunitinib, route oral; settings: in vivo
Liver = assay: Drug concentration in female Lister Hooded pigmented rat liver assessed as radioactivity per gram of tissue at 20 mg/kg administered as single dose via gastric gavage measured after 72 hrs by autoradiographic analysis; type: ADME, organism-based; parameters: dose 20 mg/kg, dosed compound name [14C]Sunitinib; settings: in vivo, po; method in brief: as §1
[19] = Drug concentration in female albino rat lachrymal gland assessed as radioactivity per gram of tissue at 20 mg/kg administered as single dose via gastric gavage measured after 72 hrs by autoradiographic analysis; type: ADME, organism-based; parameters: dose 20 mg/kg, dosed compound name [14C]Sunitinib; settings: in vivo, po; method in brief: as §2

## CCN(CC)CCNC(=O)c1c(C)[nH]c(/[14CH]=C2\C(=O)Nc3ccc(F)cc32)c1C.O=C(O)C[C@H](O)C(=O)O
[1]
  Radiolabel recovery: 1.66 ugequiv
Zone of skin [2]
  Radiolabel recovery: 0.3 ugequiv
[3]
  Radiolabel recovery: 0.3 ugequiv
Blood
  Radiolabel recovery: 0.84 ugequiv
Homo sapiens
  Cmax: 67.4 ngequiv/ml
[4]
  Radiolabel recovery: 11.26 ugequiv
[5]
  Radiolabel recovery: 13.66 ugequiv
Cynomolgus monkey [6]
  Cmax: 243 ngequiv/ml
Cynomolgus monkey [7]
  Radiolabel recovery: 1.9%
[8]
  Radiolabel recovery: 8.86 ugequiv
[9]
  Radiolabel recovery: 0.26 ugequiv
Large intestine
  Radiolabel recovery: 6.05 ugequiv
[10]
  Radiolabel recovery: 0.24 ugequiv
Small intestine
  Radiolabel recovery: 1.55 ugequiv
Zone of skin [11]
  Radiolabel recovery: 3.23 ugequiv
Thymus
  Radiolabel recovery: 9.8 ugequiv
Rattus norvegicus [12]
  Radiolabel recovery: 1.5%
Rattus norvegicus [13]
  Radiolabel recovery: 87.4%
[14]
  Radiolabel recovery: 23.1 ugequiv
Spinal cord
  Radiolabel recovery: 0.07 ugequiv
[15]
  Radiolabel recovery: 6.1%
[16]
  Radiolabel recovery: 0.24 ugequiv
[17]
  Radiolabel recovery: 0.73 ugequiv
[18]
  Radiolabel recovery: 4.8%
Liver
  Radiolabel recovery: 0.32 ugequiv
[19]
  Radiolabel recovery: 0.25 ugequiv
